From ChEMBL document CHEMBL1125416, “Synthesis and antiulcer activity of novel 5-(2-ethenyl substituted)-3(2H)-furanones” (1992)

Columns and labels:
Rattus norvegicus [1] = species on record: Rattus norvegicus; experiment: Effective dose that inhibits formation of induced gastric lesions.; type: functional; conditions: Stomach
In short: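 Male Sprague-Dawley rats (180–210 g), fasted 18–24 h with water allowed, dosed orally 1 h before absolute ethanol (1 mL/rat po) and killed 1 h later. Lesions scored blind by size (mm²) and number, expressed as % inhibition versus vehicle mean. Groups of ≥10 rats; Dunnett's test (p < 0.01).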

Rattus norvegicus [2] = experiment: Inhibitory activity In the indomethacin model at a dose of 120 mg/kg perorally; type: functional; conditions: route oral
In short: (§1)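 In male Sprague-Dawley rats (120–170 g) fasted 18 h with water ad libitum, oral test compound was given 30 min before indomethacin (20 mg/kg po). Rats killed by cervical dislocation 4 h later; stomachs opened along the greater curvature, rinsed, and lesions graded by size and number. Percent inhibition versus control, ≥10 rats per group.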

Rattus norvegicus [3] = experiment: Inhibitory activity in acidified aspirin model at a dose of 50 mg/kg perorally; type: functional; conditions: route oral
In short: (§2)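 Male Sprague-Dawley rats (120–180 g), fasted 18–24 h with water ad libitum. Compound or vehicle given po (10 mL/kg) 30 min before acidified aspirin (aspirin powder in 0.35 M HCl, 5 mL/kg po). Stomachs excised 5 h after aspirin and graded by ulcer size and number. Percent inhibition versus vehicle, ≥10 rats per group.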

Rattus norvegicus [4] = experiment: Evaluated for the duration of cytoprotective effect, in Ethanol-Necrosis model, that causes inhibition of ulceration. Absolute ethanol was administered at 8 hr after dosing; type: functional; design: concentration or dose not given beside the values
In short: (§3)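 Male Sprague-Dawley rats (180–210 g), fasted 18–24 h with water available, dosed orally with drug or vehicle 4, 6 or 8 h before absolute ethanol (1 mL per rat po). Rats killed 1 h after ethanol, stomachs kept moist with saline and scored blind by ulcer size (mm²) and number per size class. Percent inhibition is taken against the vehicle group mean score.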

Rattus norvegicus [5] = experiment: Inhibitory activity against ethanol-induced lesions, which was administered after 1 hr of oral dosing in pylorus-ligated rat model.; type: functional
Rattus norvegicus [6] = experiment: Inhibition against ethanol-induced lesions which was administered after 1 hr at a oral dosing of 25 mg/kg in pylorus-ligated rat model; type: functional
Rattus norvegicus [7] = experiment: Evaluated for the duration of cytoprotective effect, in Ethanol-Necrosis model, that causes inhibition of ulceration. Absolute ethanol was administered at 4 hr after dosing; type: functional; design: concentration or dose not given beside the values; in short: as §3
Rattus norvegicus [8] = experiment: Inhibition against ethanol-induced lesions which was administered after 1 hr at a oral dosing of 10 mg/kg in pylorus-ligated rat model; type: functional
Rattus norvegicus [9] = experiment: Inhibitory activity In acidified aspirin model at a dose of 16 mg/kg perorally; type: functional; conditions: route oral; in short: as §2
Rattus norvegicus [10] = experiment: Inhibitory activity in the indomethacin model at a dose of 40 mg/kg perorally; type: functional; conditions: route oral; in short: as §1
Rattus norvegicus [11] = experiment: Inhibitory activity In the indomethacin model at a dose of 111 mg/kg perorally; type: functional; conditions: route oral; in short: as §1
Rattus norvegicus [12] = experiment: Inhibitory activity In acidified aspirin model at a dose of 40 mg/kg perorally; type: functional; conditions: route oral; in short: as §2
Rattus norvegicus [13] = experiment: Compound was evaluated for the duration of cytoprotective effect, in Ethanol-Necrosis model, that causes inhibition of ulceration. Absolute ethanol was administered at 6 hr after dosing; type: functional; in short: as §3
Rattus norvegicus [14] = experiment: Compound was tested for inhibition against ethanol-induced lesions which was administered after 1 hr of oral dosing in rat ethanol-necrosis model
Rattus norvegicus [15] = experiment: Compound was tested for inhibition against ethanol-induced lesions which was administered after 1 hr of at a oral dosing of 25 mg/kg in pylorus-ligated rat model; type: functional
Rattus norvegicus [16] = species on record: Rattus norvegicus; experiment: Inhibitory activity In the indomethacin model.; type: functional; in short: as §1
Rattus norvegicus [17] = species on record: Rattus norvegicus; experiment: Inhibitory activity In acidified aspirin model; type: functional; in short: as §2
Rattus norvegicus [18] = experiment: Compound was evaluated for the duration of cytoprotective effect, in Ethanol-Necrosis model, that causes inhibition of ulceration. Absolute ethanol was administered at 8 hr after dosing; type: functional; in short: as §3

**Q.** Which ED50 (Rattus norvegicus [1]) does the source give for CC1(C)OC(/C=C/c2ccc(C#N)cc2)=CC1=O here?
**A.** 50 mg/kg

**Q.** And the inhibition in vivo at 120 mg/kg (Rattus norvegicus [2])?
**A.** 70%

**Q.** What about the inhibition in vivo at 50 mg/kg (Rattus norvegicus [3]) of the same compound?
**A.** 23%

**Q.** And the Inhibition (Rattus norvegicus [4])?
**A.** 66%

**Q.** And the ED50 (Rattus norvegicus [5])?
**A.** 12 mg/kg

**Q.** Which inhibition in vivo at 25 mg/kg (Rattus norvegicus [6]) does the source give for CC1(C)OC(/C=C/c2ccc(C(F)(F)F)cc2)=CC1=O here?
**A.** 30%

**Q.** With CSc1ccc(/C=C/C2=CC(=O)C(C)(C)O2)cc1 as the compound, how does the inhibition in vivo at 25 mg/kg (Rattus norvegicus [6]) read?
**A.** 5%

**Q.** How did the ED50 (Rattus norvegicus [1]) turn out when CC1(c2ccccc2)OC(/C=C/c2ccccn2)=CC1=O (configuration not stated) was run?
**A.** 40 mg/kg

**Q.** And the Inhibition (Rattus norvegicus [7])?
**A.** 28%

**Q.** And the ED50 (Rattus norvegicus [5])?
**A.** 5 mg/kg

**Q.** CC1(C)OC(/C=C/c2cc3ccccc3s2)=CC1=O was tested. Which inhibition in vivo at 10 mg/kg (Rattus norvegicus [8]) did it give?
**A.** 17%

**Q.** With CC1(C)OC(/C=C/c2ccoc2)=CC1=O as the compound, how does the inhibition in vivo at 10 mg/kg (Rattus norvegicus [8]) read?
**A.** 32%

**Q.** Which inhibition in vivo at 10 mg/kg (Rattus norvegicus [8]) does the source give for CC1(c2ccccc2)OC(/C=C/c2cccnc2)=CC1=O (configuration not stated) here?
**A.** 44%

**Q.** With CC1(C)OC(/C=C/c2ccsc2)=CC1=O as the compound, how does the ED50 (Rattus norvegicus [1]) read?
**A.** 16 mg/kg

**Q.** What about the inhibition in vivo at 16 mg/kg (Rattus norvegicus [9]) of the same compound?
**A.** 0%

**Q.** What about the inhibition in vivo at 40 mg/kg (Rattus norvegicus [10]) of the same compound?
**A.** 65%

**Q.** And the Inhibition (Rattus norvegicus [4])?
**A.** 62%

**Q.** What about the ED50 (Rattus norvegicus [5]) of the same compound?
**A.** 4 mg/kg

**Q.** How did the inhibition in vivo at 25 mg/kg (Rattus norvegicus [6]) turn out when CC1(C)OC(c2ccc(Br)cc2)=CC1=O was run?
**A.** 36%

**Q.** With CC1(C)OC(/C=C/c2ccccn2)=CC1=O as the compound, how does the inhibition in vivo at 111 mg/kg (Rattus norvegicus [11]) read?
**A.** 72%

**Q.** What about the ED50 (Rattus norvegicus [1]) of the same compound?
**A.** 40 mg/kg

**Q.** What about the Inhibition (Rattus norvegicus [7]) of the same compound?
**A.** 67%

**Q.** And the inhibition in vivo at 40 mg/kg (Rattus norvegicus [12])?
**A.** 77%

**Q.** What about the Inhibition (Rattus norvegicus [4]) of the same compound?
**A.** 76%

**Q.** What about the ED50 (Rattus norvegicus [5]) of the same compound?
**A.** 10 mg/kg

**Q.** For CC1(c2ccc(F)cc2)OC(/C=C/c2ccsc2)=CC1=O (configuration not stated), which inhibition in vivo at 10 mg/kg (Rattus norvegicus [8]) is on record?
**A.** 22%

**Q.** For Cn1cccc1/C=C/C1=CC(=O)C(C)(C)O1, which inhibition in vivo at 10 mg/kg (Rattus norvegicus [8]) is on record?
**A.** 32%

**Q.** With CC1(C)OC(/C=C/C=C/c2ccc(Cl)cc2)=CC1=O as the compound, how does the inhibition in vivo at 10 mg/kg (Rattus norvegicus [8]) read?
**A.** 33%

**Q.** With CC1(C)OC(/C=C/c2ccc(Cl)cc2)=CC1=O as the compound, how does the ED50 (Rattus norvegicus [1]) read?
**A.** 40 mg/kg

**Q.** And the Inhibition (Rattus norvegicus [7])?
**A.** 51%

**Q.** Which inhibition in vivo at 10 mg/kg (Rattus norvegicus [8]) does the source give for CC1(C)OC(/C=C/c2cnccn2)=CC1=O here?
**A.** 56%

**Q.** CC1(c2ccccc2)OC(/C=C/c2ccc(C#N)cc2)=CC1=O (configuration not stated) was tested. Which inhibition in vivo at 10 mg/kg (Rattus norvegicus [8]) did it give?
**A.** 4%

**Q.** Which inhibition in vivo at 25 mg/kg (Rattus norvegicus [6]) does the source give for CC1(C)OC(c2ccc(C(F)(F)F)cc2)=CC1=O here?
**A.** 39%

**Q.** How did the inhibition in vivo at 25 mg/kg (Rattus norvegicus [6]) turn out when CC1(C)OC(/C=C/c2ccc(Cl)cc2Cl)=CC1=O was run?
**A.** 20%

**Q.** What does the source list for CC1(C)OC(/C=C/c2cccnc2)=CC1=O?
**A.** ED50 (Rattus norvegicus [1]): 40 mg/kg; Inhibition (Rattus norvegicus [7]): 43%; Inhibition (Rattus norvegicus [13]): 60%; Inhibition (Rattus norvegicus [4]): 40%; ED50 (Rattus norvegicus [5]): 9 mg/kg

**Q.** With CC1(C)OC(/C=C/c2ccc(F)c(F)c2)=CC1=O as the compound, how does the Inhibition (Rattus norvegicus [14]) read?
**A.** 47%

**Q.** How did the ED50 (Rattus norvegicus [1]) turn out when CC1(C)OC(/C=C/c2ccc(F)cc2F)=CC1=O was run?
**A.** 100 mg/kg

**Q.** What about the Inhibition (Rattus norvegicus [7]) of the same compound?
**A.** 42%

**Q.** And the ED50 (Rattus norvegicus [5])?
**A.** 11 mg/kg

**Q.** With CC1(c2ccc(F)cc2)OC(/C=C/c2ccccn2)=CC1=O (configuration not stated) as the compound, how does the ED50 (Rattus norvegicus [5]) read?
**A.** 3.5 mg/kg

**Q.** For CC1(C)OC(/C=C/c2ccc3ccccc3c2)=CC1=O, which inhibition in vivo at 25 mg/kg (Rattus norvegicus [6]) is on record?
**A.** 43%

**Q.** With CC1(c2ccccc2)OC(/C=C/c2ccncc2)=CC1=O (configuration not stated) as the compound, how does the ED50 (Rattus norvegicus [1]) read?
**A.** 24 mg/kg

**Q.** And the Inhibition (Rattus norvegicus [7])?
**A.** 31%

**Q.** And the ED50 (Rattus norvegicus [5])?
**A.** 6 mg/kg

**Q.** For CC1(C)OC(/C=C/c2cccc(C#N)c2)=CC1=O, which inhibition in vivo at 10 mg/kg (Rattus norvegicus [8]) is on record?
**A.** 68%

**Q.** How did the inhibition in vivo at 25 mg/kg (Rattus norvegicus [15]) turn out when CC1(C)OC(/C=C/c2cccs2)=CC1=O was run?
**A.** 1%

**Q.** For CC1(C)OC(/C=C/c2ccc(S(C)(=O)=O)cc2)=CC1=O, which inhibition in vivo at 25 mg/kg (Rattus norvegicus [6]) is on record?
**A.** 56%

**Q.** Which results are given for CC1(C)OC(/C=C/c2ccc(F)cc2)=CC1=O?
**A.** ED50 (Rattus norvegicus [1]): 50 mg/kg; Inhibition (Rattus norvegicus [7]): 61%; Inhibition (Rattus norvegicus [13]): 50%; Inhibition (Rattus norvegicus [4]): 25%; ED50 (Rattus norvegicus [5]): 11 mg/kg

**Q.** CC1(C)OC(c2ccc(Cl)cc2)=CC1=O was tested. Which inhibition in vivo at 25 mg/kg (Rattus norvegicus [6]) did it give?
**A.** 29%

**Q.** Which inhibition in vivo at 25 mg/kg (Rattus norvegicus [6]) does the source give for CC1(C)OC(/C=C/c2cc(Cl)cc(Cl)c2)=CC1=O here?
**A.** 63%

**Q.** CC1(c2ccc(F)cc2)OC(/C=C/c2ccc(C#N)cc2)=CC1=O (configuration not stated) was tested. Which inhibition in vivo at 10 mg/kg (Rattus norvegicus [8]) did it give?
**A.** 1%

**Q.** CC1(c2ccccc2)OC(/C=C/c2ccsc2)=CC1=O (configuration not stated) was tested. Which inhibition in vivo at 10 mg/kg (Rattus norvegicus [8]) did it give?
**A.** 0%

**Q.** CC1(C)OC(/C=C/c2ccccc2)=CC1=O was tested. Which ED50 (Rattus norvegicus [5]) did it give?
**A.** 17 mg/kg

**Q.** Which ED50 (Rattus norvegicus [5]) does the source give for CC1(C)OC(/C=C/c2ccnc3ccccc23)=CC1=O here?
**A.** 2.5 mg/kg

**Q.** How did the inhibition in vivo at 25 mg/kg (Rattus norvegicus [6]) turn out when CC1(C)OC(/C=C/c2ccc(Cl)c(Cl)c2)=CC1=O was run?
**A.** 45%

**Q.** With C/C(=C\c1ccccc1)C1=CC(=O)C(C)(C)O1 as the compound, how does the inhibition in vivo at 10 mg/kg (Rattus norvegicus [8]) read?
**A.** 0%

**Q.** For CC1(C)OC(c2ccccc2)=CC1=O, which ED50 (Rattus norvegicus [5]) is on record?
**A.** 19 mg/kg

**Q.** For CC1(C)OC(/C=C/c2ccncc2)=CC1=O, which ED50 (Rattus norvegicus [1]) is on record?
**A.** 20 mg/kg

**Q.** And the Inhibition (Rattus norvegicus [13])?
**A.** 46%

**Q.** And the ED50 (Rattus norvegicus [5])?
**A.** 4 mg/kg

**Q.** With COc1ccc(C2=CC(=O)C(C)(C)O2)cc1 as the compound, how does the Inhibition (Rattus norvegicus [14]) read?
**A.** 30%

**Q.** With CC1(C)OC(/C=C/c2ccc(Br)cc2)=CC1=O as the compound, how does the ED50 (Rattus norvegicus [5]) read?
**A.** 18 mg/kg

**Q.** With CC(=O)c1ccc2c(c1)C(=O)C1(CC1)O2 [SPIZOFURONE] as the compound, how does the ED50 (Rattus norvegicus [1]) read?
**A.** 100 mg/kg

**Q.** And the Inhibition (Rattus norvegicus [7])?
**A.** 72%

**Q.** And the Inhibition (Rattus norvegicus [16])?
**A.** 95%

**Q.** What about the Inhibition (Rattus norvegicus [17]) of the same compound?
**A.** 78%

**Q.** And the Inhibition (Rattus norvegicus [13])?
**A.** 44%

**Q.** And the ED50 (Rattus norvegicus [5])?
**A.** 10 mg/kg

**Q.** What about the Inhibition (Rattus norvegicus [18]) of the same compound?
**A.** 0%
